# Measured values taken from PMC6728149 (Science signaling, 2019).
# “Also recorded” adds a separate entry of the source.
# How the values were obtained:
# Assay type in all cases: cell-based, human
# MYC = MYC protein levels by immunoblot in MIA PaCa-2 cells; details: 6 hours
# CDK9 = test: pPol II; details: MIA PaCa-2 cells, 6 hours
# In short: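 After 6 h compound exposure, MIA PaCa-2 lysates were made in 1% Triton buffer, pH 7.4, with protease and phosphatase inhibitors, cleared at 18,000 x g, 15 min, 4 °C, and quantified by Bradford. pPol II and MCL-1 were immunoblotted as CDK9 signaling read-outs.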
# CDK8/19 = test: pSTAT1; details: MIA PaCa-2 cells
# In short: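 CDK8/19 inhibition in compound-treated MIA PaCa-2 cells was read as pSTAT1 by immunoblot. Lysis was in 1% Triton buffer (25 mM Tris pH 7.4) with protease and phosphatase inhibitors; clarification was at 18,000 x g, 15 min, 4 °C. Blots are representative of at least three independent experiments.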
# EGFP-MYC = test: GPS-MYC degradation screen; details: 6 hours; for effect on EGFP-MYC stability in the GPS-MYC screen: 20 μM
# In short: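 MIA PaCa-2 cells were lentivirally transduced with DsRed-IRES-EGFP-MYC and selected with 2 μg/ml puromycin. Frozen stocks were thawed, grown 2 days, then plated at 20,000 cells/well in 384-well plates. Next day, compound was given in DMEM/2% FBS for 6 h. Controls were DMSO, cycloheximide (final 7.5 μg/ml) and MG132 (final 3.75 μM). Cells were detached with Accumax (20 min, 37 °C) and read by plate flow cytometer for EGFP/DsRed. Values were normalized to control wells; run in duplicate.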
# MYC Ser^62 = test: pMYC Ser62 immunoblot in MIA PaCa-2 cells; details: 30 min
# In short: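 MIA PaCa-2 cells were exposed to CDK9 inhibitors for 30 min. Lysates were cleared at 18,000 x g, 15 min, 4 °C, and protein was quantified by Bradford. pMYC Ser62 and total MYC were immunoblotted.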
# MYC mRNA = MYC mRNA by qPCR; details: MIA PaCa-2 cells
# In short: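 MIA PaCa-2 cells were compound-treated (6 h where stated). MYC mRNA was measured by qPCR, normalized to GAPDH or BACT mRNA, and analysed by the ddCT method.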
SMILES,endogenous MYC protein levels (MYC),effect on EGFP-MYC stability in the GPS-MYC screen (EGFP-MYC),other results
CN1CCN(C(=O)c2ccc3cc(CCNc4ncnc5ccc(C#N)cc45)ccc3c2)CC1 [Senexin B],but not MYC protein levels,,MCL-1 protein levels (CDK9): absence of a reduction in MCL-1; pSTAT1 (phosphorylation of STAT1 at S727) (CDK8/19): reduction in pSTAT1
COc1cc(N2CCN(C)CC2)ccc1Nc1nccc(-c2cn(C)c3cnccc23)n1 [AZ191],failed to cause a dose-dependent loss of endogenous MYC protein,,
COc1ncc2cc(C(=O)Nc3cc(C(=O)NCc4cccc(Cl)c4)ccc3Cl)c(=O)[nH]c2n1 [TC-S 7004],failed to cause a dose-dependent loss of endogenous MYC protein,,
O=C(Nc1n[nH]c2nc(-c3ccco3)c(Br)cc12)C1CC1 [UNC10112671],,stabilized MYC,
CC(C)(C)c1cnc(CSc2cnc(NC(=O)C3CCN(CC(=O)NCCOCCOCCOCCNc4cccc5c4C(=O)N(C4CCC(=O)NC4=O)C5=O)CC3)s2)o1 (stereo not shown) [THAL-SNS-032],,,MYC phosphorylation at Ser^62 (MYC Ser^62): decreased MYC phosphorylation at Ser^62
CCOc1cc(N2CCC(O)CC2)ccc1Nc1ncc2c(n1)N(C)c1ccccc1C(=O)N2C [XMD8–92],,,phosphorylation of RNA polymerase II (pPol II) at S2 (CDK9): did not reduce phosphorylation of the CDK9 substrate Pol II
CN(C)CCOc1ccc(-c2nc(-c3ccncc3)c(-c3ccc4c(c3)CC/C4=N\O)[nH]2)cc1.Cl.O [UNC10112687],,destabilized MYC,
COC(=O)Nc1nc2ccc(Oc3ccc(NC(=O)Nc4ccccc4)cc3)cc2[nH]1 [UNC10112731],,increased EGFP-MYC without affecting DsRed,"MYC mRNA levels (MYC mRNA): not due to increased transcription; EGFP-MYC and endogenous MYC levels in GPS-MYC cells (EGFP-MYC; secondary validation, flow cytometry and immunoblot): dose-dependent increase in EGFP-MYC and endogenous MYC levels"
S=C(NCc1ccc2c(c1)OCO2)N1CCN(c2ncnc3c2oc2ccccc23)CC1 [amuvatinib],did not increase endogenous MYC in a dose-dependent manner; also recorded: failed to cause a dose-dependent loss of endogenous MYC protein,,
